Reference: ChEMBL document CHEMBL3228015, “Azaprostanoic acid derivatives. Inhibitors of arachidonic acid induced platelet aggregation” (1979)
Activity calls are given as the source filed them. The calls are words filed in the database; no cut-off is given here.

Assays:
[1] = system: Platelet; assay: Inhibition of 400 uM arachidonate-induced platelet aggregation in human platelet-rich plasma at 10 uM by turbidometric method; format: functional
Procedure, shortened: (§1)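 Citrated human PRP from normal donors (no aspirin for 48 h), centrifuged at 164g to remove red cells, kept at 25 °C. Reagents added as 10 μL per 1 mL PRP. Inhibitor held at 10^-5 M while arachidonate concentration varied. Turbidometric (Born) aggregation at 37 °C over 3 min; % inhibition from a single blood sample, representative of several determinations.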

[2] = target: T1, Cyclooxygenase (Bos taurus) (UniProt O62664+O62698); assay: Inhibition of cyclooxygenase activity in bovine seminal vesicles assessed as arachodonic acid dependent formation of adenochrome from L-epinephrine at 100 uM; format: protein assay
Procedure, shortened: (§2)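 Prostaglandin synthetase from a crude freeze-dried beef seminal vesicle powder, 6.7 mg/mL per assay, solubilized with 0.05% Triton X-100. Activity measured as arachidonic acid dependent adrenochrome formation from L-epinephrine (Takeguchi–Sih method, minor modification). Highest test concentration 5×10^-4 M; indomethacin 2×10^-5 M as reference.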

[3] = system: Platelet; assay: Inhibition of 300 uM arachidonate-induced platelet aggregation in human platelet-rich plasma at 10 uM by turbidometric method; format: functional; procedure, shortened: as §1
[4] = system: Platelet; assay: Inhibition of 500 uM arachidonate-induced platelet aggregation in human platelet-rich plasma at 10 uM by turbidometric method; format: functional; procedure, shortened: as §1
[5] = system: Platelet; assay: Inhibition of ADP-induced primary platelet aggregation in aspirin-treated human platelet-rich plasma at 100 uM after 2 mins by turbidometric method; format: functional
Procedure, shortened: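 PRP from donors free of aspirin for 48 h, centrifuged at 164g and held at 25 °C, then incubated 15 min with aspirin (1 mg/mL). Test agent (100 μM) added 2 min before 10 μM ADP. Primary aggregation compared with aspirin alone, read turbidometrically (Born) at 37 °C over 3 min.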

[6] = target: T1, Cyclooxygenase (Bos taurus); assay: Inhibition of cyclooxygenase activity in bovine seminal vesicles assessed as arachodonic acid dependent formation of adenochrome from L-epinephrine at 500 uM; format: protein assay; procedure, shortened: as §2
[7] = target: T1, Cyclooxygenase (Bos taurus); assay: Inhibition of cyclooxygenase activity in bovine seminal vesicles assessed as arachodonic acid dependent formation of adenochrome from L-epinephrine at concentration of one order of magnitude greater than that necessary for 100% inhibition of platelet aggregation; procedure, shortened: as §2

SMILES	inhibition [2]	inhibition [6]	inhibition [7]	inhibition (INH) [1]	inhibition (INH) [3]	inhibition (INH) [4]	inhibition [5]
CCCCCNCC[C@@H]1CCC[C@@H]1CCCCCCC(=O)O	inactive			16%	91%	0%	inactive
CCCCCCN[C@H]1CCC[C@@H]1CCCCCCC(=O)O (relative stereo)		inactive		0%	14%	0%	
O=C(O)CCCCCC[C@H]1CCC[C@@H]1NCc1ccccc1 (relative stereo)		inactive		0%	0%	0%	inactive
O=C(O)CCCCCC[C@@H]1CCC[C@@H]1NCc1ccccc1 (relative stereo)							inactive

Further lines, with some results ahead:

inhibition [2]	inhibition [6]	inhibition [7]	SMILES	inhibition (INH) [1]	inhibition (INH) [3]	inhibition (INH) [4]	inhibition [5]
	inactive		CCCCCCCN[C@H]1CCC[C@H]1CCCCCCC(=O)O (relative stereo)	11%	43%	0%	inactive
	30%		CCCCCCCCN[C@H]1CCC[C@@H]1CCCCCCC(=O)O (relative stereo)	7%	71%	0%	
	30%		CCCCCCCCN[C@H]1CCC[C@H]1CCCCCCC(=O)O (relative stereo)	11%	50%	0%	
	inactive	< 10%	CCCCCCCN[C@H]1CCC[C@@H]1CCCCCCC(=O)O (relative stereo)	66%	100%	19%	inactive
